Assay results from ChEMBL document CHEMBL2417522, “N-aryl-6-methoxy-1,2,3,4-tetrahydroquinolines: a novel class of antitumor agents targeting the colchicine site on tubulin” (Eur J Med Chem, 2013).
≈ marks a conversion by molar mass, not a printed value. Calls of active or inactive are those of the source. No cut-off for these calls is given here.

Columns and labels:
[1] = test system: A549; assay: Cytotoxicity against human A549 cells at 60 uM by SRB method; format: functional, cell-based
[2] = test system: KBVIN; assay: Cytotoxicity against human KBVIN cells at 60 uM by SRB method; format: functional, cell-based
[3] = test system: DU-145; assay: Cytotoxicity against human DU145 cells at 60 uM by SRB method; format: functional, cell-based
[4] = test system: KB; assay: Cytotoxicity against human KB cells at 60 uM by SRB method; format: functional, cell-based
[5] = test system: DU-145; assay: Cytotoxicity against human DU145 cells by SRB method; format: functional
[6] = test system: A549; assay: Cytotoxicity against human A549 cells by SRB method; format: functional
[7] = test system: KB; assay: Cytotoxicity against human KB cells by SRB method; format: functional
[8] = Cytotoxicity against human KBVIN cells by SRB method; format: functional
[9] = biological target: T1, Tubulin (Homo sapiens) (UniProt P68371+Q9H4B7+P0DPH7+P68366+Q13509+Q71U36+P04350+Q3ZCM7+P07437+P68363+Q9BQE3+Q6PEY2+Q13885+Q9BVA1+Q9BUF5); assay: Competitive inhibition of [3H]colchicine binding to tubulin (unknown origin) at 5 uM after 10 mins by radioligand displacement assay; format: protein-complex assay
Outline: (§1)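 [3H]colchicine binding: 1.0 µM tubulin, 5.0 µM [3H]colchicine and inhibitor at 5.0 or 1.0 µM, 10 min at 37 °C, when control binding reaches about 40–60% of maximum. […] Percent inhibition reported.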

[10] = […] partition coefficient, log P of the compound at pH 7.4 after 24 hrs by HPLC analysis; format: physicochemical
Outline: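 Compound dissolved at 1.0 mg/mL in […]. Log P taken from the ratio of HPLC peak areas in the […] and water phases.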

[11] = Aqueous solubility of the compound at pH 7.4 after 4 hrs by HPLC-UV method; format: physicochemical; details: buffer, pH 7.4, 4 h
Outline: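 Solubility at pH 7.4: DMSO stock (1.0 mg/mL) diluted into phosphate buffer, final DMSO 1%; stirred 4 h at rt, centrifuged; saturated supernatant quantified by HPLC–UV against a standard curve (50–0.20 µg/mL in ACN). Triplicate samples.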

[12] = biological target: Tubulin; assay: Inhibition of tubulin assembly (unknown origin) preincubated for 15 mins followed by GTP addition measured after 20 mins by turbidimetric analysis; format: protein-complex assay, Homo sapiens
[13] = biological target: T1, Tubulin (Homo sapiens); assay: Competitive inhibition of [3H]colchicine binding to tubulin (unknown origin) at 1 uM after 10 mins by radioligand displacement assay; format: protein-complex assay; outline: as §1
[14] = test system: Liver microsomes; assay: Half life in human liver microsomes at 1 uM by LC-MS analysis; format: ADME, Microsome

SMILES	growth inhibition (GI) [1]	growth inhibition (GI) [2]	growth inhibition (GI) [3]	growth inhibition (GI) [4]	GI50 [5] [nM]	GI50 [6] [nM]	GI50 [7] [nM]	GI50 [8] [nM]	inhibition [9] [%]	logD at 24 h [10]	solubility [11] [µg/mL]	IC50 [12] [nM]	inhibition [13] [%]	t1/2 [14] [min]
COc1ccc(N(C)c2cc(Br)cc(C(=O)O)c2)cc1	inactive	inactive	inactive	inactive										
CNC(=O)c1cc(N(C)c2ccc(OC)cc2)cc(C(F)(F)F)c1					11900	14700	12300	12600						
CNC(=O)c1ccc(Cl)cc1N(C)c1ccc(OC)cc1					98900	43200	188000	61000						
COC(=O)c1ccc(Cl)nc1N(C)c1ccc(OC)cc1					210	230	260	200						
CNC(=O)c1cc(Br)cc(N2CCCc3cc(OC)ccc32)c1					560	370	630	930						
COc1ccc2c(c1)CCCN2c1cc(Br)cc(C(=O)NC2CC2)c1					150	170	160	190	75	4.75	0.26 (≈ 0.648 µM)	1000		
CNc1nc(N2CCCc3cc(OC)ccc32)c2ccccc2n1					23	27	25	29	95	1.07	7.21 (≈ 22.5 µM)	920	76	25.97
COc1ccc2c(c1)CCCN2c1cc(C)nc2ccccc12					38	45	91	55	87	3.98	3.21 (≈ 10.5 µM)	1000	61	7.89
COc1ccc(N(C)c2cc(Cl)ccc2CO)cc1					16000	21700	19500	18100						
COc1ccc2c(c1)CCCN2c1nc(C)nc2ccccc12					15	18	11	18	98	3.65	7.67 (≈ 25.1 µM)	1000	89	25.19
CNC(=O)c1cc(Cl)cc(N(C)c2ccc(OC)cc2)c1					230	270	300	230						
COc1ccc2c(c1)CCCN2c1nc(Cl)nc2ccccc12					1.5				99	4.13		930	95	
COC(=O)c1cc(Cl)cc(N2CCCc3cc(OC)ccc32)c1					1510	2230	2330	1780						
COCc1ccc(Cl)cc1N(C)c1ccc(OC)cc1					3130	4530	5240	2850						
COC(=O)c1ccc(Cl)cc1N(C)c1ccc(OC)cc1					1680	3360	1980	1890						
COc1ccc(N(C)c2cc(Br)cc(C(=O)NC3CC3)c2)cc1							170		69	4.33	0.16 (≈ 0.426 µM)	1600		
CNC(=O)c1cc(Cl)cc(N2CCCc3cc(OC)ccc32)c1					1020	740	1040	430						
COc1ccc2c(c1)CCCN2c1cccc2ccccc12					14800	17800	15600	17600						
CNC(=O)c1cc(Br)cc(N(C)c2ccc(OC)cc2)c1					160	250	210	140	71	4.02	0.81 (≈ 2.32 µM)	2200		
COC(=O)c1cc(Br)cc(N2CCCc3cc(OC)ccc32)c1					1280	1120	1370	1270						
COC(=O)c1cc(Br)cc(N(C)c2ccc(OC)cc2)c1					970	1240	1360	1200						
COC(=O)c1cc(Cl)cc(N(C)c2ccc(OC)cc2)c1					1460	1600	1610	1570						
CC(=O)O[C@H]1C(=O)[C@@]2(C)[C@H]([C@H](OC(=O)c3ccccc3)[C@]3(O)C[C@H](OC(=O)[C@H](O)[C@@H](NC(=O)c4ccccc4)c4ccccc4)C(C)=C1C3(C)C)[C@]1(OC(C)=O)CO[C@@H]1C[C@@H]2O [PACLITAXEL]					6	7.6	6.4	1210						
COc1ccc(N(C)c2cc(Br)cc(C(=O)NC3CCCC3)c2)cc1					110		120							
COc1ccc(N(C)c2cc(Br)cc(C(=O)N(C)C)c2)cc1					3340	2830	6520	2380						
COC(=O)c1cc(N(C)c2ccc(OC)cc2)cc(C(F)(F)F)c1					11500	15100	13500	13100						
